Source: ChEMBL document CHEMBL4689842, “EUbOPEN Chemogenomics Library wave 1” (2021)

Test system: HEK-293T
Experiment: Multiplex assay against HEK293T;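 as to Population Tubulin-Different-Phenotype (%): share of the cells with healthy nuclei that show this phenotype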
Format: toxicity, cell-based
Conditions: human
Summary of the method: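 Cells stained live at seeding with Hoechst33342, BioTracker Green Microtubule Cytoskeleton Dye, MitoTracker Red and Annexin V Alexa Fluor 680 were imaged on a CQ1 microscope at 37°C and 5% CO2 after compound addition. Their classification by CellPathfinder machine-learning gating ran from Hoechst high-intensity objects versus normal cells, to healthy, pyknosed or fragmented nuclei among normal cells, to mitotic or apoptotic among pyknosed cells. Tubulin, mitochondrial-mass and membrane-permeability phenotypes are per cents of healthy-nucleus cells.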

[1] = 12 h, 1 µM, compound concentration 1 uM, replicate 1
[2] = 12 h, 1 µM, compound concentration 1 uM, replicate 2
[3] = 12 h, 10 µM, compound concentration 10 uM, replicate 1
[4] = 12 h, 10 µM, compound concentration 10 uM, replicate 2
[5] = 24 h, 1 µM, compound concentration 1 uM, replicate 1
[6] = 24 h, 1 µM, compound concentration 1 uM, replicate 2
[7] = 24 h, 10 µM, compound concentration 10 uM, replicate 1
[8] = 24 h, 10 µM, compound concentration 10 uM, replicate 2
[9] = 48 h, 1 µM, compound concentration 1 uM, replicate 1
[10] = 48 h, 1 µM, compound concentration 1 uM, replicate 2
[11] = 48 h, 10 µM, compound concentration 10 uM, replicate 1
[12] = 48 h, 10 µM, compound concentration 10 uM, replicate 2

`CCc1nn(CCCN2CCN(c3cccc(Cl)c3)CC2)c(=O)n1CCOc1ccccc1.Cl` [NEFAZODONE HYDROCHLORIDE] was tested, and the “Population Apoptotic (%)” value [1] was 47%, the “Population Fragmented Nuclei (%)” value [1] was 7% and the “Population Healthy Nuclei (%)” value [1] was 45%. The “Population Hoechst High Intensity Objects (%)” value [1] was 10%, the “Population Membrane Permeable-Phenotype (%)” value [1] was 7% and the “Population Mitochondria Different-Phenotype (%)” value [1] was 88%. The “Population Mitotic Cells (%)” value [1] was 52%, the “Population Normal (%)” value [1] was 89% and the “Population Pyknosed Nuclei (%)” value [1] was 46%. The “Population Tubulin-Different-Phenotype (%)” value [1] was 72%, the “Population Apoptotic (%)” value [2] was 9% and the “Population Fragmented Nuclei (%)” value [2] was 5%. The “Population Healthy Nuclei (%)” value [2] was 34%, the “Population Hoechst High Intensity Objects (%)” value [2] was 3% and the “Population Membrane Permeable-Phenotype (%)” value [2] was 9%. The “Population Mitochondria Different-Phenotype (%)” value [2] was 54%, the “Population Mitotic Cells (%)” value [2] was 90% and the “Population Normal (%)” value [2] was 96%. The “Population Pyknosed Nuclei (%)” value [2] was 59%, the “Population Tubulin-Different-Phenotype (%)” value [2] was 49% and the “Population Apoptotic (%)” value [3] was 90%. For the same compound, the “Population Fragmented Nuclei (%)” value [3] was 29%, the “Population Hoechst High Intensity Objects (%)” value [3] was 21% and the “Population Mitochondria Different-Phenotype (%)” value [3] was 81%. For the same compound, the “Population Mitotic Cells (%)” value [3] was 9%, the “Population Normal (%)” value [3] was 78% and the “Population Pyknosed Nuclei (%)” value [3] was 53%. For the same compound, the “Population Tubulin-Different-Phenotype (%)” value [3] was 81%, the “Population Apoptotic (%)” value [4] was 83% and the “Population Fragmented Nuclei (%)” value [4] was 3%. For the same compound, the “Population Healthy Nuclei (%)” value [4] was 17%, the “Population Hoechst High Intensity Objects (%)” value [4] was 13% and the “Population Membrane Permeable-Phenotype (%)” value [4] was 0%. For the same compound, the “Population Mitochondria Different-Phenotype (%)” value [4] was 100%, the “Population Mitotic Cells (%)” value [4] was 16% and the “Population Normal (%)” value [4] was 86%. For the same compound, the “Population Pyknosed Nuclei (%)” value [4] was 78%, the “Population Tubulin-Different-Phenotype (%)” value [4] was 100% and the “Population Apoptotic (%)” value [5] was 50%. For the same compound, the “Population Fragmented Nuclei (%)” value [5] was 8%, the “Population Healthy Nuclei (%)” value [5] was 57% and the “Population Hoechst High Intensity Objects (%)” value [5] was 6%. For the same compound, the “Population Membrane Permeable-Phenotype (%)” value [5] was 3%, the “Population Mitochondria Different-Phenotype (%)” value [5] was 89% and the “Population Mitotic Cells (%)” value [5] was 50%. The “Population Normal (%)” value [5] was 93%, the “Population Pyknosed Nuclei (%)” value [5] was 34% and the “Population Tubulin-Different-Phenotype (%)” value [5] was 67%. For the same compound, the “Population Apoptotic (%)” value [6] was 23%, the “Population Fragmented Nuclei (%)” value [6] was 4% and the “Population Healthy Nuclei (%)” value [6] was 47%. For the same compound, the “Population Hoechst High Intensity Objects (%)” value [6] was 4%, the “Population Membrane Permeable-Phenotype (%)” value [6] was 8% and the “Population Mitochondria Different-Phenotype (%)” value [6] was 52%. The “Population Mitotic Cells (%)” value [6] was 76%, the “Population Normal (%)” value [6] was 95% and the “Population Pyknosed Nuclei (%)” value [6] was 47%. For the same compound, the “Population Tubulin-Different-Phenotype (%)” value [6] was 64%, the “Population Apoptotic (%)” value [7] was 90% and the “Population Fragmented Nuclei (%)” value [7] was 25%. The “Population Healthy Nuclei (%)” value [7] was 21%, the “Population Hoechst High Intensity Objects (%)” value [7] was 24% and the “Population Mitotic Cells (%)” value [7] was 9%. The “Population Normal (%)” value [7] was 75%, the “Population Pyknosed Nuclei (%)” value [7] was 52% and the “Population Apoptotic (%)” value [8] was 97%. The “Population Fragmented Nuclei (%)” value [8] was 6%, the “Population Healthy Nuclei (%)” value [8] was 19% and the “Population Hoechst High Intensity Objects (%)” value [8] was 10%. The “Population Membrane Permeable-Phenotype (%)” value [8] was 0%, the “Population Mitochondria Different-Phenotype (%)” value [8] was 100% and the “Population Mitotic Cells (%)” value [8] was 2%. For the same compound, the “Population Normal (%)” value [8] was 89%, the “Population Pyknosed Nuclei (%)” value [8] was 73% and the “Population Tubulin-Different-Phenotype (%)” value [8] was 100%. The “Population Apoptotic (%)” value [9] was 31%, the “Population Fragmented Nuclei (%)” value [9] was 7% and the “Population Healthy Nuclei (%)” value [9] was 77%. The “Population Hoechst High Intensity Objects (%)” value [9] was 5%, the “Population Membrane Permeable-Phenotype (%)” value [9] was 2% and the “Population Mitochondria Different-Phenotype (%)” value [9] was 49%. For the same compound, the “Population Mitotic Cells (%)” value [9] was 68%, the “Population Normal (%)” value [9] was 94% and the “Population Pyknosed Nuclei (%)” value [9] was 14%. For the same compound, the “Population Tubulin-Different-Phenotype (%)” value [9] was 44%, the “Population Apoptotic (%)” value [10] was 17% and the “Population Fragmented Nuclei (%)” value [10] was 4%. The “Population Healthy Nuclei (%)” value [10] was 72%, the “Population Hoechst High Intensity Objects (%)” value [10] was 1% and the “Population Membrane Permeable-Phenotype (%)” value [10] was 6%. For the same compound, the “Population Mitochondria Different-Phenotype (%)” value [10] was 27%, the “Population Mitotic Cells (%)” value [10] was 82% and the “Population Normal (%)” value [10] was 98%. For the same compound, the “Population Pyknosed Nuclei (%)” value [10] was 22%, the “Population Tubulin-Different-Phenotype (%)” value [10] was 49% and the “Population Apoptotic (%)” value [11] was 90%. For the same compound, the “Population Fragmented Nuclei (%)” value [11] was 21%, the “Population Healthy Nuclei (%)” value [11] was 33% and the “Population Hoechst High Intensity Objects (%)” value [11] was 15%. For the same compound, the “Population Membrane Permeable-Phenotype (%)” value [11] was 1%, the “Population Mitochondria Different-Phenotype (%)” value [11] was 98% and the “Population Mitotic Cells (%)” value [11] was 9%. The “Population Normal (%)” value [11] was 84%, the “Population Pyknosed Nuclei (%)” value [11] was 44% and the “Population Tubulin-Different-Phenotype (%)” value [11] was 94%. For the same compound, the “Population Apoptotic (%)” value [12] was 95%, the “Population Fragmented Nuclei (%)” value [12] was 6% and the “Population Healthy Nuclei (%)” value [12] was 27%. The “Population Hoechst High Intensity Objects (%)” value [12] was 12%, the “Population Membrane Permeable-Phenotype (%)” value [12] was 0% and the “Population Mitochondria Different-Phenotype (%)” value [12] was 100%. For the same compound, the “Population Mitotic Cells (%)” value [12] was 4%, the “Population Normal (%)” value [12] was 87% and the “Population Pyknosed Nuclei (%)” value [12] was 65%. The “Population Tubulin-Different-Phenotype (%)” value [12] was 100%.
